Laboratory results published in ChEMBL document CHEMBL1124458, “Electrophilic derivatives of purines as irreversible inhibitors of A1 adenosine receptors” (J Med Chem, 1989).

Tests used:
[1] = target: T1, Adenosine receptor A1 (Rattus norvegicus, UniProt P25099); test: Affinity for adenosine A1 receptor using [3H]N6-(phenylisopropyl)adenosine (R)-[3H]-PIA as a radioligand in rat brain.; format: tissue-based
T1 sequence (P25099 whole entry): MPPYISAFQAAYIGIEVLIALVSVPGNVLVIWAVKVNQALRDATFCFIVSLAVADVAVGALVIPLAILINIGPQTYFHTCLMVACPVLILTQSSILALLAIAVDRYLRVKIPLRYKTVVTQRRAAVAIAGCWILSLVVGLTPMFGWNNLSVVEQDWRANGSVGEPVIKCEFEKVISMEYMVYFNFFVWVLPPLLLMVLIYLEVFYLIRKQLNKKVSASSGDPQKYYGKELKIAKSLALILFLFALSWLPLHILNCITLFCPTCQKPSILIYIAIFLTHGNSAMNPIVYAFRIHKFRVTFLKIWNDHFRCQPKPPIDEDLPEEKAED

[2] = target: T2, Adenosine receptor A1 (Rattus norvegicus) (UniProt P25099); test: Inhibition of [125I]-APNEA binding to adenosine A1 receptor of rat brain at 50 nM
T2 sequence (whole entry): T1 sequence (P25099 whole entry)
Procedure, shortened: (§1)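 Adenosine deaminase-treated rat cerebral cortex membranes were exposed to the ligand for 45 min at 37 °C. They were washed three times, held in buffer with 10⁻⁴ M IBMX for 18 h at 25 °C, washed and re-treated with deaminase. Residual sites were measured by 125I-APNEA saturation (0.1–2.5 nM) against untreated membranes carried through the same procedure.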

[3] = target: T3, Adenosine receptor A1 (Bos taurus, UniProt P28190); test: Affinity for Adenosine A1 receptor using [125I]APNEA in calf brain.
T3 sequence (P28190 whole entry): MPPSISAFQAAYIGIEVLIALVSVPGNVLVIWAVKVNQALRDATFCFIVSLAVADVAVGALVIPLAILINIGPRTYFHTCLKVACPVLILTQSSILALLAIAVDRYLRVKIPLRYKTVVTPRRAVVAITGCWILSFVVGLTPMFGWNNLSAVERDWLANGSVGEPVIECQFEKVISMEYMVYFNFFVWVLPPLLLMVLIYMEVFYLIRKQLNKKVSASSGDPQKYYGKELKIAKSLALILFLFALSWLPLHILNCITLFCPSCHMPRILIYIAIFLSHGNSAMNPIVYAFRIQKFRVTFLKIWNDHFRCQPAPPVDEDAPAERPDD
Procedure, shortened: (§2)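 Bovine cerebral cortex membranes were pretreated with adenosine deaminase (0.5 unit/mL, 20 min, 37 °C). Membranes (40 µg) were incubated with 125I-APNEA and competitor for 1 h at 37 °C. Separation was by dilution in cold Tris-HCl/MgCl2/EDTA buffer, pH 8.26, with 0.02% Chaps, then glass-filter filtration and gamma counting. Nonspecific binding was defined with 10⁻⁵ M (R)-PIA.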

[4] = target: T2, Adenosine receptor A1 (Rattus norvegicus); test: Percentage inhibition of [125I]APNEA binding to adenosine A1 receptor from rat brain after 45 min incubation at 500 nM; procedure, shortened: as §1
[5] = target: T1, Adenosine receptor A1; test: Affinity for adenosine A1 receptor using [3H]-N6 -(phenylisopropyl)-adenosine (R)-[3H]-PIA in rat brain.; format: tissue-based
Procedure, shortened: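 Rat cerebral cortex membranes were incubated with 1 nM (R)-[3H]PIA and a range of competitor concentrations. Each point was run in triplicate, in at least three separate experiments.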

[6] = target: T4, Adenosine receptors; A1 & A2 (Rattus norvegicus) (UniProt P29276+P25099+P30543); test: Relative affinities for Adenosine A2 and Adenosine A1 receptors; format: protein assay
[7] = target: T5, Adenosine A2 receptor (Rattus norvegicus, UniProt P29276+P30543); test: Inhibitory affinity for Adenosine A2 receptor using [3H]N-ethyladenosine-5'-uronamide; format: protein assay
[8] = target: T5, Adenosine A2 receptor; test: Inhibition of [3H]N-ethyladenosine-5'-uronamide binding to Adenosine A2 receptor of rat striatal membrane
[9] = target: T4, Adenosine receptors; A1 & A2 (Rattus norvegicus); test: Selectivity ratio between Ki for adenosine A2 and A1 receptors; format: protein assay
[10] = target: T3, Adenosine receptor A1; test: Affinity for Adenosine A1 receptor using [N6-[(3-[125I]-iodo-4-aminophenyl)ethyl]adenosine in calf brain; format: tissue-based; procedure, shortened: as §2
[11] = target: T2, Adenosine receptor A1 (Rattus norvegicus); test: Percentage inhibition of [125I]-APNEA binding to adenosine A1 receptor from rat brain after 45 min incubation at 50 nM; procedure, shortened: as §1
[12] = target: T2, Adenosine receptor A1 (Rattus norvegicus); test: Percentage inhibition of [125I]-APNEA binding to Adenosine A1 receptor from rat brain after 45 min incubation at 50 nM
Procedure, shortened: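 Rat cerebral cortex membranes pretreated with adenosine deaminase (0.5 unit/mL, 20 min, 37 °C). Incubated with ligand at the stated concentration for 45 min at 37 °C, then washed three times in Tris/MgCl2/EDTA buffer pH 8.26 with 0.02% Chaps. Then 10⁻⁴ M IBMX for 18 h at 25 °C, washed twice and deaminase-treated again. Untreated membranes went through every step as controls.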

[13] = target: T2, Adenosine receptor A1 (Rattus norvegicus); conditions: 5 nM
[14] = target: T2, Adenosine receptor A1 (Rattus norvegicus); conditions: 5 nM; remark: listed apart in the source
[15] = target: T2, Adenosine receptor A1 (Rattus norvegicus); conditions: 50 nM

CCCn1c(=O)c2nc(-c3ccc(OCC(=O)NCCNC(=O)CCCN4C(=O)C=CC4=O)cc3)[nH]c2n(CCC)c1=O
Ki [1]: 37.8 nM | inhibition [2]: 15%

CCCn1c(=O)c2nc(-c3ccc(OCC(=O)NCCNC(=O)CCCCC(C)=O)cc3)[nH]c2n(CCC)c1=O
Ki [3]: 6.2 nM | inhibition [4]: 0%

CCCn1c(=O)c2nc(-c3ccc(OCC(=O)NCCN=C(S)Nc4ccc(OC)cc4)cc3)[nH]c2n(CCC)c1=O
Ki [1]: 33.2 nM

COc1ccc(NC(=S)NCCNC(=O)Cc2ccc(NC(=O)Cc3ccc(Nc4ncnc5c4ncn5C4O[C@H](CO)[C@@H](O)[C@H]4O)cc3)cc2)cc1 (stereo partly drawn)
Ki [5]: 8.52 nM

O=C(CBr)NCCNC(=O)Cc1ccc(NC(=O)Cc2ccc(Nc3ncnc4c3ncn4C3O[C@H](CO)[C@@H](O)[C@H]3O)cc2)cc1 (stereo partly drawn)
Ki [1]: 8.3 nM | Ratio [6]: 76 | inhibition [2]: 38% | Ki [7]: 202 nM

CCCn1c(=O)c2nc(-c3ccc(OCC(=O)NCCNC(=O)C/N=C(\S)Nc4ccc(N=C=S)cc4)cc3)[nH]c2n(CCC)c1=O
Ratio [6]: 69 | inhibition [2]: 50% | Ki [7]: 472 nM

CCCn1c(=O)c2nc(-c3ccc(OCC(=O)NCCN=C(S)Nc4ccc(S(=O)(=O)[O-])cc4)cc3)[nH]c2n(CCC)c1=O.[Na+]
Ki [1]: 367 nM | Ki [8]: 1450 nM | Ratio [9]: 3.95

N#Cc1ccc(N/C(S)=N/CCNC(=O)Cc2ccc(NC(=O)Cc3ccc(Nc4ncnc5c4ncn5C4O[C@H](CO)[C@@H](O)[C@H]4O)cc3)cc2)cc1 (stereo partly drawn)
Ki [5]: 2.66 nM

CCCn1c(=O)c2[nH]c(-c3ccc(OCC(=O)NCCNC(=O)Cc4ccc(NC(=S)Nc5ccc(N=C=S)cc5)cc4)cc3)nc2n(CCC)c1=O
Ki [1]: 25 nM

CCCn1c(=O)c2nc(-c3ccc(OCC(=O)NCCN=C(S)Nc4ccc(F)cc4)cc3)[nH]c2n(CCC)c1=O
Ki [1]: 15.5 nM

CCCn1c(=O)c2[nH]c(-c3ccc(OCC(=O)NCCNC(=O)c4ccc(CBr)cc4)cc3)nc2n(CCC)c1=O
Ki [3]: 10.1 nM

CCCn1c(=O)c2[nH]c(-c3ccc(OCC(=O)NCCN)cc3)nc2n(CCC)c1=O [XANTHINE AMINE CONGENER]
Ki [10]: 0.3 nM

O=C(Cc1ccc(NC(=O)Cc2ccc(Nc3ncnc4c3ncn4C3O[C@H](CO)[C@@H](O)[C@H]3O)cc2)cc1)NCC/N=C(\S)Nc1c(F)c(F)c(F)c(F)c1F (stereo partly drawn)
Ki [5]: 1.64 nM

O=C(Cc1ccc(NC(=O)Cc2ccc(Nc3ncnc4c3ncn4C3O[C@H](CO)[C@@H](O)[C@H]3O)cc2)cc1)NCCNC(=S)Nc1ccccc1F (stereo partly drawn)
Ki [1]: 6.75 nM

Cc1ccc(NC(=S)NCCNC(=O)Cc2ccc(NC(=O)Cc3ccc(Nc4ncnc5c4ncn5C4O[C@H](CO)[C@@H](O)[C@H]4O)cc3)cc2)cc1 (stereo partly drawn)
Ki [1]: 3.72 nM

O=C(Cc1ccc(NC(=O)Cc2ccc(Nc3ncnc4c3ncn4C3O[C@H](CO)[C@@H](O)[C@H]3O)cc2)cc1)NCC/N=C(\S)Nc1ccc(F)cc1 (stereo partly drawn)
Ki [1]: 8.71 nM

CCCn1c(=O)c2nc(-c3ccc(OCC(=O)NCCNS(=O)(=O)c4cccc(S(=O)(=O)Cl)c4)cc3)[nH]c2n(CCC)c1=O
Ratio [6]: 42 | inhibition [11]: 23% | Ki [8]: 105 nM

CCCn1c(=O)c2[nH]c(-c3ccc(OCC(=O)NCCNC(=S)Nc4ccc(C#N)cc4)cc3)nc2n(CCC)c1=O
Ki [1]: 16.6 nM

O=C(Cc1ccc(Nc2ncnc3c2ncn3C2O[C@H](CO)[C@@H](O)[C@H]2O)cc1)Nc1ccc(CC(=O)ON2C(=O)CCC2=O)cc1 (stereo partly drawn)
Ki [1]: 9.6 nM | inhibition [2]: 44%

O=C(Cc1ccc(NC(=O)Cc2ccc(Nc3ncnc4c3ncn4C3O[C@H](CO)[C@@H](O)[C@H]3O)cc2)cc1)NCC/N=C(\S)Nc1ccc([N+](=O)[O-])cc1 (stereo partly drawn)
Ki [1]: 1.97 nM

O=C(Cc1ccc(NC(=O)Cc2ccc(Nc3ncnc4c3ncn4C3O[C@H](CO)[C@@H](O)[C@H]3O)cc2)cc1)NCCN=C=S (stereo partly drawn)
Ki [1]: 4.5 nM | Ki [3]: 4.2 nM

O=C(Cc1ccc(NC(=O)Cc2ccc(Nc3ncnc4c3ncn4C3O[C@H](CO)[C@@H](O)[C@H]3O)cc2)cc1)NCCNC(=S)Nc1ccc(N=C=S)cc1 (stereo partly drawn)
Ki [1]: 0.469 nM

O=C(Cc1ccc(Nc2ncnc3c2ncn3C2O[C@H](CO)[C@@H](O)[C@H]2O)cc1)ON1C(=O)CCC1=O (stereo partly drawn)
Ki [1]: 8.37 nM | inhibition [2]: 21%

CCCn1c(=O)c2nc(-c3ccc(OCC(=O)NCCN=C(S)Nc4ccc(N=C=S)cc4)cc3)[nH]c2n(CCC)c1=O
Ratio [6]: 48.6 | inhibition [2]: 29% | inhibition [4]: 73% | inhibition [12]: 63% | Ki [8]: 321 nM

CCCn1c(=O)c2[nH]c(-c3ccc(OCC(=O)NCCNC(=O)CCCCCCC(=O)ON4C(=O)CCC4=O)cc3)nc2n(CCC)c1=O
Ki [10]: 23 nM

CCCn1c(=O)c2nc(-c3ccc(OCC(=O)NCCN=C(S)Nc4cccc(N=C=S)c4)cc3)[nH]c2n(CCC)c1=O
Ratio [6]: 144 | inhibition [4]: 94% | Ki [8]: 343 nM | inhibition [13]: 49% | inhibition [14]: 67%

CCCn1c(=O)c2nc(-c3ccc(OCC(=O)NCCNC(=O)Cc4ccc(N/C(S)=N/c5ccc(N=C=S)cc5)cc4)cc3)[nH]c2n(CCC)c1=O
Ratio [6]: 26.2 | Ki [8]: 655 nM | inhibition [15]: 20%

O=C(Cc1ccc(NC(=O)Cc2ccc(Nc3ncnc4c3ncn4C3O[C@H](CO)[C@@H](O)[C@H]3O)cc2)cc1)NCCNC(=S)Nc1ccc(Br)cc1 (stereo partly drawn)
Ki [1]: 1.19 nM

CCCn1c(=O)c2nc(-c3ccc(OCC(=O)NCCNC(=O)CNC(=O)CCCN4C(=O)C=CC4=O)cc3)[nH]c2n(CCC)c1=O
inhibition [2]: 9%

CCCn1c(=O)c2nc(-c3ccc(OCC(=O)NCCNC(=O)CBr)cc3)[nH]c2n(CCC)c1=O
inhibition [2]: 16%

CCCn1c(=O)c2nc(-c3ccc(OCC(=O)NCCNC(=O)CCSSc4ccccn4)cc3)[nH]c2n(CCC)c1=O
inhibition [2]: 3%

CCCn1c(=O)c2nc(-c3ccc(OCC(=O)NCCNC(=O)CCCCCCC(=O)ON4C(=O)CCC4=O)cc3)[nH]c2n(CCC)c1=O
inhibition [2]: 32% | Ki [8]: 207 nM

CCCn1c(=O)c2nc(-c3ccc(OCC(=O)NCCNC(=O)CCC(=O)ON4C(=O)CCC4=O)cc3)[nH]c2n(CCC)c1=O
inhibition [4]: 0%

O=C(Cc1ccc(NC(=O)Cc2ccc(Nc3ncnc4c3ncn4C3O[C@H](CO)[C@@H](O)[C@H]3O)cc2)cc1)NCCNC(=S)Nc1cccc(N=C=S)c1 (stereo partly drawn)
Ki [1]: 0.867 nM

CCCn1c(=O)c2nc(-c3ccc(OCC(=O)ON4C(=O)CCC4=O)cc3)[nH]c2n(CCC)c1=O
inhibition [2]: 10%

CCCn1c(=O)c2nc(-c3ccc(OCC(=O)NCCN=C(S)Nc4ccc([N+](=O)[O-])cc4)cc3)[nH]c2n(CCC)c1=O
Ki [1]: 15.9 nM

CCCn1c(=O)c2[nH]c(-c3ccc(OCC(=O)NCCNC(=O)CNC(=O)CCCN4C(=O)C=CC4=O)cc3)nc2n(CCC)c1=O
Ki [5]: 23.2 nM

CCCn1c(=O)c2nc(-c3ccc(OCC(=O)NCCNC(=O)c4ccc(CBr)cc4)cc3)[nH]c2n(CCC)c1=O
inhibition [2]: 15%
